Published values collected from several papers.
Lines come from different studies, so protocols differ.
CHRNA7: Neuronal acetylcholine receptor subunit alpha-7 (CHRNA7, Homo sapiens, UniProt P36544)
HRH3: Histamine H3 receptor (HRH3, Homo sapiens, UniProt Q9Y5N1)
CNR2: Cannabinoid receptor 2 (CNR2, Homo sapiens, UniProt P34972)
Ntsr1: Neurotensin receptor type 1 (Ntsr1, Rattus norvegicus, UniProt P20789)

| SMILES | target | observed | action | method | setting | measurement | result |
| --- | --- | --- | --- | --- | --- | --- | --- |
| COc1ccc2c3c([nH]c2c1)CCN(C)CC3 | CHRNA7 | ion current | antagonist | two-electrode voltage clamp | oocytes | IC50 | 10300 nM |
| COC(=O)c1cc(N(C)C(=O)c2ccn3ncc(-c4ccc(C(=O)O)cc4)c3c2)ccc1Cl | HRH3 | cell-free assay | – | – | – | IC50 | > 30000 nM |
| CC[C@H](C)[C@H](NC(C)=O)C(=O)N[C@@H](CCC(=O)O)C(=O)N[C@H](C(=O)N[C@H](C=O)CC(=O)O)[C@@H](C)O | Caspase-2 (Homo sapiens, UniProt P42575) | enzyme activity | inhibitor | – | – | IC50 | 73.3 nM |
| CCC(CC)(NC(=O)c1ccc(C2CC2)c(Cc2ccc(F)cc2)n1)C(=O)NCCOCCOCCNC(=O)c1ccc2c(c1)C(=O)OC21c2ccc(N)c(S(=O)(=O)O)c2Oc2c1ccc(N)c2S(=O)(=O)O | CNR2 | ligand displacement | – | radioligand | cell membranes | Ki | 141 nM |
| CC(C)C[C@@H]1NC(=O)[C@H](C(C)(C)C)NC(=O)[C@H](Cc2ccc(O)cc2)NC(=O)[C@@H]2CCCN2C(=O)[C@H](CCCCN)NC(=O)[C@H](CCCNC(=N)N)NC1=O | Ntsr1 | ligand displacement | – | – | – | Ki | > 100000 nM |
| CCCCCc1cc(O)c2c(c1)OC(C)(CCC=C(C)C)C=C2 (stereo not drawn) | CNR2 | ligand displacement | – | radioligand | cell membranes | Ki | 1740 nM |
| CC(C)(C)OC(=O)N1CCN(C(=O)n2cc(-c3ccc(OC(F)(F)F)cc3)nn2)C(Cc2ccccc2)C1 (stereo not drawn) | Monoacylglycerol lipase ABHD6 (Abhd6, Mus musculus, UniProt Q8R2Y0) | enzyme activity | inhibitor | – | – | IC50 | 8.1 nM |
| COc1ccc2[nH]c3c(c2c1)CCN(C)CC3 | CHRNA7 | ion current | antagonist | two-electrode voltage clamp | oocytes | IC50 | 11200 nM |
| CCC(CC)(NC(=O)c1ccc(N2CC(OC)C2)c(OC[C@H]2C[C@@H]2CO)n1)C(=O)NCCOCCOCCNC(=O)c1ccc2c(c1)C1(OC2=O)c2ccc(N(C)C)cc2[Si](C)(C)c2cc(N(C)C)ccc21 | CNR2 | ligand displacement | – | radioligand | cell membranes | Ki | 1620 nM |
| C=C1CC[C@H]2O[C@]2(C)CC[C@@H]2[C@@H]1CC2(C)C | CNR2 | ligand displacement | – | radioligand | cell membranes | Ki | > 10000 nM |
| CNC(=O)c1ccc(-c2cnn3ccc(C(=O)N(C)c4ccc(Cl)c(C(=O)OC)c4)cc23)cc1 | HRH3 | cell-free assay | – | – | – | IC50 | > 30000 nM |
| CC(C)C[C@H](NC(=O)[C@@H](N)C(C)(C)C)C(=O)N[C@@H](CCCNC(=N)N)C(=O)N[C@@H](CCCCN)C(=O)N1CCC[C@H]1C(=O)N[C@@H](Cc1ccc(O)cc1)C(=O)O | Ntsr1 | ligand displacement | – | flow cytometry | – | Ki | > 100000 nM |
